ChEMBL document CHEMBL1157732, “Piperazinyl pyrimidine derivatives as potent gamma-secretase modulators” (Bioorg Med Chem Lett, 2010)

Experiments:
[1] = Activity at gamma-secretase expressed in human SH-SY5Y cells assessed as inhibition of amyloid beta 42 production by electrochemiluminescence assay; format: cell-based
Procedure, shortened: (§1)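 SH-SY5Y cells stably overexpressing the β-APP C-terminal fragment SPA4CT; Aβ40 and Aβ42 peptides secreted into the medium quantified by electrochemiluminescent detection; IC50 values derived from these measurements.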

[2] = Activity at gamma-secretase expressed in human SH-SY5Y cells assessed as inhibition of amyloid beta 40 production by electrochemiluminescence assay; format: cell-based; procedure, shortened: as §1
[3] = target: Gamma-secretase (Homo sapiens) (UniProt Q96BI3+Q9NZ42+Q8WW43+P49768+Q92542+P49810); assay: Selectivity ratio, IC50 for human gamma-secretase-mediated NotchdeltaE cleavage to IC50 for gamma-secretase-mediated amyloid beta 42 production; format: protein-complex assay
Gamma-secretase = assay: Inhibition of gamma-secretase-mediated NotchdeltaE cleavage in human HeLa cells by luciferase assay; format: cell-based

SMILES	IC50 [1]	IC50 [2]	Ratio IC50 [3]	IC50 (Gamma-secretase)
COc1ccc(N2CCN(c3nc(Nc4cc(C(C)(C)C)ccc4C)cc(OCCC4CCCN4C)n3)CC2(C)C)cc1 (stereo not given)	235 nM	5600 nM	> 210	> 50000 nM
COc1ccc(N2CCN(c3nc(Nc4cc(C(C)(C)C)ccc4C)cc(S(C)(=O)=O)n3)CC2(C)C)cc1	400 nM	5780 nM		
COc1ccc(N2CCN(c3nccc(Nc4cc(C(C)(C)C)ccc4C)n3)CC2(C)C)cc1	255 nM	5560 nM		
CCOc1cc(C)c(Nc2ccnc(N3CCN(c4ccc(OC)cc4)C(C)(C)C3)n2)cc1C	534 nM	6300 nM		
COc1ccc(N2CCN(c3nc(Nc4cc(C(C)(C)C)ccc4C)cc(OCCN4CCOCC4)n3)CC2(C)C)cc1	263 nM	6150 nM	> 190	> 50000 nM
CCN(CC)c1cc(C)c(Nc2ccnc(N3CCN(c4ccc(OC)cc4)CC3)n2)cc1C	1910 nM	3740 nM		
COc1ccc(N2CCN(c3nc(Nc4cc(C(C)(C)C)ccc4C)cc(N(C)CCN(C)C)n3)CC2(C)C)cc1	213 nM	1970 nM		
CNC(=O)c1cc(Nc2cc(C(C)(C)C)ccc2C)nc(N2CCN(c3ccc(OC)cc3)C(C)(C)C2)n1	307 nM	2980 nM		
COc1ccc(N2CCN(c3nccc(Nc4cc(C(C)(C)C)ccc4Cl)n3)CC2(C)C)cc1	695 nM	1000 nM		
COc1ccc(N2CCN(c3nccc(Nc4cc(-c5ccccc5)ccc4C)n3)CC2(C)C)cc1	410 nM	2280 nM		
COc1ccc(N2CCN(c3nc(CC(=O)O)cc(Nc4cc(C(C)(C)C)ccc4C)n3)CC2(C)C)cc1	572 nM	6410 nM		
COc1ccc(N2CCN(c3nccc(Nc4cc(C)ccc4C)n3)CC2(C)C)cc1	1000 nM	4580 nM		
COc1ccc(N2CCN(c3nc(Nc4cc(C(C)(C)C)ccc4C)cc(OCCC(C)(C)O)n3)CC2(C)C)cc1	216 nM	5450 nM	> 230	> 50000 nM
COc1ccc(N2CCN(c3nc(Nc4cc(C(C)(C)C)ccc4C)cc(C(=O)O)n3)CC2(C)C)cc1	234 nM	1930 nM		
COc1ccc(N2CCN(c3nc(Nc4cc(C(C)(C)C)ccc4C)cc(OC)n3)CC2(C)C)cc1	262 nM	5680 nM	> 190	> 50000 nM
COc1ccc(N2CCN(c3nccc(Nc4cc(C(C)(C)C)nn4CC(F)(F)F)n3)CC2(C)C)cc1	272 nM	5090 nM		
CCOc1ccc(Nc2ccnc(N3CCN(c4ccc(OC)cc4)C(C)(C)C3)n2)c(C)c1	3440 nM	10000 nM		
COc1ccc(N2CCN(c3nc(CS(C)(=O)=O)cc(Nc4cc(C(C)(C)C)ccc4C)n3)CC2(C)C)cc1	348 nM	6460 nM		

The next compounds have a lower IC50 [1] than those just listed; values first:

IC50 [1]	IC50 [2]	Ratio IC50 [3]	IC50 (Gamma-secretase)	SMILES
85 nM	2290 nM			COC(=O)c1cc(Nc2cc(C(C)(C)C)ccc2C)nc(N2CCN(c3ccc(OC)cc3)C(C)(C)C2)n1
108 nM	1590 nM	270	28800 nM	COc1ccc(N2CCN(c3nc(Nc4cc(C(C)(C)C)ccc4C)cc(OCCN(C)C)n3)CC2(C)C)cc1
35.6 nM	737 nM			CCOc1cc(C)c(Nc2ccnc(N3CCN(c4ccc(OC)cc4)C(C)(C)C3)n2)cc1C(C)C
112 nM	1710 nM			COc1ccc(N2CCN(c3nc(Nc4cc(C(C)(C)C)ccc4C)cc(C(=O)NCCN(C)C)n3)CC2(C)C)cc1
88 nM	830 nM	390	34400 nM	COc1ccc(N2CCN(c3nc(N)cc(Nc4cc(C(C)(C)C)ccc4C)n3)CC2(C)C)cc1
169 nM	2950 nM			CCN(CC)c1cc(C)c(Nc2ccnc(N3CCN(c4ccc(OC)cc4)C(C)(C)C3)n2)cc1C
194 nM	8120 nM	> 250	> 50000 nM	COc1ccc(N2CCN(c3nc(Nc4cc(C(C)(C)C)ccc4C)cc(C(=O)NCC4CCCO4)n3)CC2(C)C)cc1 (stereo not given)
34 nM	823 nM	180	6140 nM	COc1ccc(N2CCN(c3nc(CO)cc(Nc4cc(C(C)(C)C)ccc4C)n3)CC2(C)C)cc1
150 nM	1940 nM			COc1ccc(N2CCN(c3nccc(Nc4cc(C(C)(C)C)nn4C)n3)CC2(C)C)cc1
